For test [1], the species on record is Rattus norvegicus. The experiment in a line: Evaluated for the release of histamine in rats (based on 10 animals per dose group). It counts as functional, organism-based.
Test [2] has as its system Rattus norvegicus. The experiment in a line: Evaluated for the anti-ovulatory activity (rats were injected subcutaneously at noon on proestrus). The test is classed as functional. Summed up:
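Female rats with at least two consecutive normal 4-day cycles, confirmed by vaginal lavage cytology, were dosed once s.c. at noon on proestrus in 50% propylene glycol/0.9% saline. On the morning of expected estrus, the oviducts were examined for ovulated eggs, which were counted. The effective dose came from % females ovulating plotted against log dose, usually with ≥3 dose groups (10 rats per group total).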

In brackets after ≈: the same amount, converted by molar mass. Non-standard residues stand in square brackets, D forms with d. Residues, ends and D or L forms follow the SMILES beside them. d(hArg(Et2)) = CCN=C(NCC)NCCCC[C@@H](N)C(=O)O; dPhe(4-Cl) = N[C@H](Cc1ccc(Cl)cc1)C(=O)O; d2Nal = N[C@H](Cc1ccc2ccccc2c1)C(=O)O A value given as a limit tells only on which side of the number the result lay.

Consider `CC/N=C(\NCC)NCCCC[C@H](NC(=O)[C@H](CC(C)C)NC(=O)[C@@H](Cc1c[nH]c2ccccc12)NC(=O)[C@H](Cc1ccc(O)cc1)NC(=O)[C@H](CO)NC(=O)[C@@H](Cc1c[nH]c2ccccc12)NC(=O)[C@@H](Cc1ccc(Cl)cc1)NC(=O)[C@@H](Cc1ccc2ccccc2c1)NC(C)=O)C(=O)N1CCC[C@H]1C(=O)N[C@H](C)C(N)=O`, for which the midpoint of the response in test [1], the EC50, lay at 16 µg/mL (≈ 10.2 µM). Moreover, the ED50 in test [2] is around 0.9 µg.

Take `CCNC(=NCCCC[C@@H](NC(=O)[C@H](Cc1ccc(O)cc1)NC(=O)[C@H](CO)NC(=O)[C@@H](Cc1c[nH]c2ccccc12)NC(=O)[C@@H](Cc1ccc(Cl)cc1)NC(=O)[C@@H](Cc1ccc2ccccc2c1)NC(C)=O)C(=O)N[C@@H](CC(C)C)C(=O)N[C@@H](CCCN=C(N)N)C(=O)N1CCC[C@H]1C(=O)N[C@H](C)C(N)=O)NCC` (Ac-[d2Nal][dPhe(4-Cl)][dW]SY[d(hArg(Et2))]LRP[dA]-NH2): in test [1], the EC50 was determined as 0.18 µg/mL (≈ 0.117 µM). In test [2], the ED50 is around 0.6 µg.

`CC(=O)N[C@H](Cc1ccc2ccccc2c1)C(=O)N[C@H](Cc1ccc(Cl)cc1)C(=O)N[C@H](Cc1c[nH]c2ccccc12)C(=O)N[C@@H](CO)C(=O)N[C@@H](CCCN=C(N)N)C(=O)N[C@H](Cc1c[nH]c2ccccc12)C(=O)N[C@@H](CC(C)C)C(=O)N[C@@H](CCCCN=C(NCC(F)(F)F)NCC(F)(F)F)C(=O)N1CCC[C@H]1C(=O)N[C@H](C)C(N)=O` [listing 1 of 2 here]: the ED50 in test [2] is above 2 µg.

For the compound `CC/N=C(/NCC)NCCCC[C@@H](NC(=O)[C@H](Cc1ccc(O)cc1)NC(=O)[C@H](CO)NC(=O)[C@@H](Cc1cccnc1)NC(=O)[C@@H](Cc1ccc(F)cc1)NC(=O)[C@@H](Cc1ccc2ccccc2c1)NC(C)=O)C(=O)N[C@@H](CC(C)C)C(=O)N[C@@H](CCCCN/C(=N/CC)NCC)C(=O)N1CCC[C@H]1C(=O)N[C@H](C)C(N)=O` [listing 1 of 2 here], in test [2], the ED50 is 1 µg.

In turn, `CC(=O)N[C@H](Cc1ccc2ccccc2c1)C(=O)N[C@H](Cc1ccc(Cl)cc1)C(=O)N[C@H](Cc1c[nH]c2ccccc12)C(=O)N[C@@H](CO)C(=O)N[C@@H](Cc1ccc(O)cc1)C(=O)N[C@H](CCCCNC1=NCCCN1)C(=O)N[C@@H](CC(C)C)C(=O)N[C@@H](CCCCNC1=NCCCN1)C(=O)N1CCC[C@H]1C(=O)N[C@H](C)C(N)=O` [listing 1 of 2 here] came in with an ED50 in test [2] of 0.7 µg.

As for `CC(=O)N[C@H](Cc1ccc2ccccc2c1)C(=O)N[C@H](Cc1ccc(Cl)cc1)C(=O)N[C@H](Cc1cccnc1)C(=O)N[C@@H](CO)C(=O)N[C@@H](CCCCN=C(NCC(F)(F)F)NCC(F)(F)F)C(=O)N[C@H](Cc1ccc(O)cc1)C(=O)N[C@@H](CC(C)C)C(=O)N[C@@H](CCCCN=C(NCC(F)(F)F)NCC(F)(F)F)C(=O)N1CCC[C@H]1C(=O)N[C@H](C)C(N)=O`, in test [1], the EC50 is 53 µg/mL (≈ 29.7 µM). The ED50 in test [2] is 1.15 µg.

`CC/N=C(\NCC)NCCCC[C@H](NC(=O)[C@H](CC(C)C)NC(=O)[C@@H](Cc1cccnc1)NC(=O)[C@H](CCCN=C(N)N)NC(=O)[C@H](CO)NC(=O)[C@@H](Cc1cccnc1)NC(=O)[C@@H](Cc1ccc(Cl)cc1)NC(=O)[C@@H](Cc1ccc2ccccc2c1)NC(C)=O)C(=O)N1CCC[C@H]1C(=O)N[C@H](C)C(N)=O` yielded an EC50 in test [1] of 23.6 µg/mL (≈ 15.9 µM). Moreover, in test [2], the ED50 was 0.425 µg.

In the case of `CC/N=C(\NCC)NCCCC[C@H](NC(=O)[C@H](CC(C)C)NC(=O)[C@@H](CCCCN=C(NCC(F)(F)F)NCC(F)(F)F)NC(=O)[C@H](Cc1ccc(O)cc1)NC(=O)[C@H](CO)NC(=O)[C@@H](Cc1cccnc1)NC(=O)[C@@H](Cc1ccc(F)cc1)NC(=O)[C@@H](Cc1ccc2ccccc2c1)NC(C)=O)C(=O)N1CCC[C@H]1C(=O)N[C@H](C)C(N)=O`, the EC50 in test [1] amounted to 9.3 µg/mL (≈ 5.6 µM).

Regarding `CC/N=C(/NCC)NCCCC[C@@H](NC(=O)[C@H](Cc1ccc(O)cc1)NC(=O)[C@H](CO)NC(=O)[C@@H](Cc1c[nH]c2ccccc12)NC(=O)[C@@H](Cc1ccc(Cl)cc1)NC(=O)[C@@H](Cc1ccc2ccccc2c1)NC(C)=O)C(=O)N[C@@H](CC(C)C)C(=O)N[C@@H](CCCCN/C(=N/CC)NCC)C(=O)N1CCC[C@H]1C(=O)N[C@H](C)C(N)=O` [listing 1 of 2 here], in test [1], the EC50 was determined as 0.1 µg/mL (≈ 0.0622 µM).

Take `CC(=O)N[C@H](Cc1ccc2ccccc2c1)C(=O)N[C@H](Cc1ccc(Cl)cc1)C(=O)N[C@H](Cc1c[nH]c2ccccc12)C(=O)N[C@@H](CO)C(=O)N[C@@H](Cc1ccc(O)cc1)C(=O)N[C@H](Cc1c[nH]c2ccccc12)C(=O)N[C@@H](CC(C)C)C(=O)N[C@@H](CCCCNC1=NCCCN1)C(=O)N1CCC[C@H]1C(=O)N[C@H](C)C(N)=O` [listing 1 of 2 here]: in test [1], the EC50 is 8.5 µg/mL (≈ 5.48 µM).

Consider `CC(=O)N[C@H](Cc1ccc2ccccc2c1)C(=O)N[C@H](Cc1ccc(F)cc1)C(=O)N[C@H](Cc1cccnc1)C(=O)N[C@@H](CO)C(=O)N[C@@H](CCCN=C(N)N)C(=O)N[C@H](Cc1cccnc1)C(=O)N[C@@H](CC(C)C)C(=O)N[C@@H](CCCCNC1=NCCCN1)C(=O)N1CCC[C@H]1C(=O)N[C@H](C)C(N)=O`, for which a half-maximal effect in test [1] (EC50) was put at 6.2 µg/mL (≈ 4.27 µM). For the same compound, the ED50 in test [2] was determined as 0.5 µg.

With `CC/N=C(/NCC)NCCCC[C@@H](NC(=O)[C@H](Cc1ccc(O)cc1)NC(=O)[C@H](CO)NC(=O)[C@@H](Cc1cccnc1)NC(=O)[C@@H](Cc1ccc(Cl)cc1)NC(=O)[C@@H](Cc1ccc2ccccc2c1)NC(C)=O)C(=O)N[C@@H](CC(C)C)C(=O)N[C@@H](CCCCN/C(=N/CC)NCC)C(=O)N1CCC[C@H]1C(=O)N[C@H](C)C(N)=O` [listing 1 of 2 here], in test [1], the concentration for a half-maximal effect (EC50) turned out to be 13 µg/mL (≈ 8.28 µM).

`CC/N=C(\NCC)NCCCC[C@H](NC(=O)[C@H](CO)NC(=O)[C@@H](Cc1cccnc1)NC(=O)[C@@H](Cc1ccc(F)cc1)NC(=O)[C@@H](Cc1ccc2ccccc2c1)NC(C)=O)C(=O)N[C@H](Cc1cccnc1)C(=O)N[C@@H](CC(C)C)C(=O)N[C@@H](CCCCN/C(=N/CC)NCC)C(=O)N1CCC[C@H]1C(=O)N[C@H](C)C(N)=O`: the EC50 in test [1] was 26.2 µg/mL (≈ 17 µM).

Consider `CC(=O)N[C@H](Cc1ccc2ccccc2c1)C(=O)N[C@H](Cc1ccc(Cl)cc1)C(=O)N[C@H](Cc1cccnc1)C(=O)N[C@@H](CO)C(=O)N[C@@H](Cc1ccc(O)cc1)C(=O)N[C@H](CCCCNC1=NCCCN1)C(=O)N[C@@H](CC(C)C)C(=O)N[C@@H](CCCCNC1=NCCCN1)C(=O)N1CCC[C@H]1C(=O)N[C@H](C)C(N)=O`, for which a half-maximal effect in test [1] (EC50) was put at 1.33 µg/mL (≈ 0.865 µM). For the same compound, the ED50 in test [2] is around 0.6 µg.

Consider `CC(=O)N[C@H](Cc1ccc2ccccc2c1)C(=O)N[C@H](Cc1ccc(Cl)cc1)C(=O)N[C@H](Cc1c[nH]c2ccccc12)C(=O)N[C@@H](CO)C(=O)N[C@@H](Cc1ccc(O)cc1)C(=O)N[C@H](Cc1c[nH]c2ccccc12)C(=O)N[C@@H](CC(C)C)C(=O)N[C@@H](CCCCN=C(NCC(F)(F)F)NCC(F)(F)F)C(=O)N1CCC[C@H]1C(=O)N[C@H](C)C(N)=O` [listing 1 of 2 here], for which the EC50 in test [1] is above 100 µg/mL.

`CC(=O)N[C@H](Cc1ccc2ccccc2c1)C(=O)N[C@H](Cc1ccc(Cl)cc1)C(=O)N[C@H](Cc1c[nH]c2ccccc12)C(=O)N[C@@H](CO)C(=O)N[C@@H](Cc1ccc(O)cc1)C(=O)N[C@H](CCCCNC1=NCCCN1)C(=O)N[C@@H](CC(C)C)C(=O)N[C@@H](CCCCNC1=NCCCN1)C(=O)N1CCC[C@H]1C(=O)N[C@H](C)C(N)=O` [listing 2 of 2 here] had an EC50 in test [1] of 2.5 µg/mL (≈ 1.59 µM).

In test [1], `CC/N=C(/NCC)NCCCC[C@@H](NC(=O)[C@H](Cc1ccc(O)cc1)NC(=O)[C@H](CO)NC(=O)[C@@H](Cc1cccnc1)NC(=O)[C@@H](Cc1ccc(F)cc1)NC(=O)[C@@H](Cc1ccc2ccccc2c1)NC(C)=O)C(=O)N[C@@H](CC(C)C)C(=O)N[C@@H](CCCCN/C(=N/CC)NCC)C(=O)N1CCC[C@H]1C(=O)N[C@H](C)C(N)=O` [listing 2 of 2 here] showed an EC50 of 8 µg/mL (≈ 5.15 µM). Against the preceding compound, the EC50 is about 3.2-fold higher.

`CC/N=C(/NCC)NCCCC[C@@H](NC(=O)[C@H](Cc1ccc(O)cc1)NC(=O)[C@H](CO)NC(=O)[C@@H](Cc1c[nH]c2ccccc12)NC(=O)[C@@H](Cc1ccc(Cl)cc1)NC(=O)[C@@H](Cc1ccc2ccccc2c1)NC(C)=O)C(=O)N[C@@H](CC(C)C)C(=O)N[C@@H](CCCCN/C(=N/CC)NCC)C(=O)N1CCC[C@H]1C(=O)N[C@H](C)C(N)=O` [listing 2 of 2 here]: in test [2], the ED50 came out at 0.5 µg.

For the compound `CC(=O)N[C@H](Cc1ccc2ccccc2c1)C(=O)N[C@H](Cc1ccc(Cl)cc1)C(=O)N[C@H](Cc1c[nH]c2ccccc12)C(=O)N[C@@H](CO)C(=O)N[C@@H](CCCN=C(N)N)C(=O)N[C@H](Cc1c[nH]c2ccccc12)C(=O)N[C@@H](CC(C)C)C(=O)N[C@@H](CCCCN=C(NCC(F)(F)F)NCC(F)(F)F)C(=O)N1CCC[C@H]1C(=O)N[C@H](C)C(N)=O` [listing 2 of 2 here], the EC50 in test [1] was 0.56 µg/mL (≈ 0.335 µM).

Consider `CC(=O)N[C@H](Cc1ccc2ccccc2c1)C(=O)N[C@H](Cc1ccc(Cl)cc1)C(=O)N[C@H](Cc1c[nH]c2ccccc12)C(=O)N[C@@H](CO)C(=O)N[C@@H](Cc1ccc(O)cc1)C(=O)N[C@H](Cc1c[nH]c2ccccc12)C(=O)N[C@@H](CC(C)C)C(=O)N[C@@H](CCCCN=C(NCC(F)(F)F)NCC(F)(F)F)C(=O)N1CCC[C@H]1C(=O)N[C@H](C)C(N)=O` [listing 2 of 2 here], for which the ED50 in test [2] was above 2 µg.

As to `CC/N=C(/NCC)NCCCC[C@@H](NC(=O)[C@H](Cc1ccc(O)cc1)NC(=O)[C@H](CO)NC(=O)[C@@H](Cc1cccnc1)NC(=O)[C@@H](Cc1ccc(Cl)cc1)NC(=O)[C@@H](Cc1ccc2ccccc2c1)NC(C)=O)C(=O)N[C@@H](CC(C)C)C(=O)N[C@@H](CCCCN/C(=N/CC)NCC)C(=O)N1CCC[C@H]1C(=O)N[C@H](C)C(N)=O` [listing 2 of 2 here], the ED50 in test [2] was 0.285 µg.

Turning to `CC(=O)N[C@H](Cc1ccc2ccccc2c1)C(=O)N[C@H](Cc1ccc(Cl)cc1)C(=O)N[C@H](Cc1c[nH]c2ccccc12)C(=O)N[C@@H](CO)C(=O)N[C@@H](Cc1ccc(O)cc1)C(=O)N[C@H](Cc1c[nH]c2ccccc12)C(=O)N[C@@H](CC(C)C)C(=O)N[C@@H](CCCCNC1=NCCCN1)C(=O)N1CCC[C@H]1C(=O)N[C@H](C)C(N)=O` [listing 2 of 2 here], the ED50 in test [2] is above 1 µg.

For the compound `CCCC/N=C(\N)NCCCC[C@H](NC(=O)[C@H](CO)NC(=O)[C@@H](Cc1cccnc1)NC(=O)[C@@H](Cc1ccc(Cl)cc1)NC(=O)[C@@H](Cc1ccc2ccccc2c1)NC(C)=O)C(=O)N[C@H](Cc1cccnc1)C(=O)N[C@@H](CC(C)C)C(=O)N[C@@H](CCCCN/C(N)=N/CCCC)C(=O)N1CCC[C@H]1C(=O)N[C@H](C)C(N)=O` [listing 1 of 2 here], in test [2], the ED50 came to 1.5 µg.

Consider `CCCC/N=C(\N)NCCCC[C@H](NC(=O)[C@H](CO)NC(=O)[C@@H](Cc1cccnc1)NC(=O)[C@@H](Cc1ccc(Cl)cc1)NC(=O)[C@@H](Cc1ccc2ccccc2c1)NC(C)=O)C(=O)N[C@H](Cc1cccnc1)C(=O)N[C@@H](CC(C)C)C(=O)N[C@@H](CCCCN/C(N)=N/CCCC)C(=O)N1CCC[C@H]1C(=O)N[C@H](C)C(N)=O` [listing 2 of 2 here], for which the response in test [1] was half-maximal at 9.3 µg/mL (≈ 5.98 µM) (EC50).
